Experimental data: ChEMBL document CHEMBL1126272, “Inhibition of collagenase by aranciamycin and aranciamycin derivatives” (J Med Chem, 1992)
Activity calls are given as the source filed them. No cut-off for these calls is given here.

Key:
[1] = Concentration inhibiting [3H]TdR incorporation in Yoshida sarcoma tumor cells in vitro in rats; type: functional, cell-based, Rattus norvegicus
Summary of the method: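 Yoshida sarcoma cells kept by weekly intraperitoneal passage in Lewis rats. Peritoneal cells washed, placed in RPMI 1640 with 10% FCS at 37 °C, 5% CO2. Nonadherent cells taken after 2 h, set at 10^6 cells/mL, then exposed 24 h to compounds (10^-8–10^-4 M, DMSO ≤0.5%). [3H]thymidine (1 μCi/mL) given for the last 4 h. IC50 for incorporation into DNA read from dose-response curve.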

[2] = target: Serine protease 1 (Homo sapiens) (UniProt P07477); experiment: Inhibitory activity against trypsin at 10e-5 M; NI = no inhibition
Summary of the method: (§1)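 Trypsin dissolved at 1 mg/mL in PBS pH 7.5. Substrate N-α-benzoyl-L-arginine-p-nitroanilide, 0.2 mM in PBS with 5% DMSO, preincubated 5 min at 37 °C with or without compound. Enzyme then added and the reaction followed at 410 nm for 5 min. Compounds dissolved in DMSO, ≤0.5% in samples.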

[3] = target: Pancreatic elastase (Sus scrofa) (UniProt P08419+P00772); experiment: Inhibition of Pancreatic elastase at 10e-5 M; NI means no inhibition; type: protein assay
Summary of the method: as §1, with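 “Porcine pancreatic elastase diluted to 2” for “Trypsin dissolved at 1”, “N-acetyl-Ala-Ala-Ala-p-nitroanilide,” for “N-α-benzoyl-L-arginine-p-nitroanilide,”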

[4] = target: T1, Chymotrypsin-like elastase family member 2A (Sus scrofa) (UniProt P08419); experiment: Inhibitory activity against elastase at a concentration of 10e-5 M; NI means no inhibition
T1 sequence (whole entry): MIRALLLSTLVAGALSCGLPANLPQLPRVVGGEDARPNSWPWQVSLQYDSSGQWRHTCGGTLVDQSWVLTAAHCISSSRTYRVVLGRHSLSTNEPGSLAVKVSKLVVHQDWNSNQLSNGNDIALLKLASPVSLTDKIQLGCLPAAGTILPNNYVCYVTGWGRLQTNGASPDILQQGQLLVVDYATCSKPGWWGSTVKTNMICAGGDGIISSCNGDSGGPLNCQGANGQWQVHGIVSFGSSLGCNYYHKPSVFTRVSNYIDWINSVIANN
Summary of the method: as §1, with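 “Porcine pancreatic elastase diluted to 2” for “Trypsin dissolved at 1”, “N-acetyl-Ala-Ala-Ala-p-nitroanilide,” for “N-α-benzoyl-L-arginine-p-nitroanilide,”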

Serine protease 1 (Homo sapiens), sequence (P07477 whole entry): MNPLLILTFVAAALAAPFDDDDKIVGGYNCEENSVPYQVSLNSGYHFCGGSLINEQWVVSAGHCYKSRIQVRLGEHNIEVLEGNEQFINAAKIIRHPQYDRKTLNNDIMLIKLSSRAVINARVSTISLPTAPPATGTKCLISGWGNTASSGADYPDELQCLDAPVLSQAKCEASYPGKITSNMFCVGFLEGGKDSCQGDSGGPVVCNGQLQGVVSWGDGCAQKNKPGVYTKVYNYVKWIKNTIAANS
Pancreatic elastase (Sus scrofa), sequence (P00772 whole entry, looked up, one chain of several): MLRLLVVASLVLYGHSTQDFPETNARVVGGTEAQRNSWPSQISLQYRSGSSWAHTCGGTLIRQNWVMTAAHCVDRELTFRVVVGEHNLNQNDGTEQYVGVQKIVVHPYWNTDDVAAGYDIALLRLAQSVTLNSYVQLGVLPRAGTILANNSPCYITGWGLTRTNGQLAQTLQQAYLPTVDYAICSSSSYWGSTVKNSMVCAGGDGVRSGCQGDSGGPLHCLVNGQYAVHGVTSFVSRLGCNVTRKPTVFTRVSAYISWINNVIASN

Row | SMILES | IC50 [1] [nM] | inhibition [2] | inhibition [3] | inhibition [4]
1 | CCOP(=O)(OCC)O[C@]1(C)C(=O)c2cc3c(c(O)c2[C@@H](OC2OC(C)C(O)C(O)C2OC)[C@@H]1OC)C(=O)c1c(O)cccc1C3=O (some centres undefined) | 630 | inactive | inactive | –
2 | CC[C@@]1(O)C[C@H](O[C@H]2C[C@H](N(C)C)[C@H](O[C@H]3C[C@H](O)[C@H](O[C@H]4CCC(=O)[C@H](C)O4)[C@H](C)O3)[C@H](C)O2)c2c(cc3c(c2O)C(=O)c2c(O)cccc2C3=O)[C@H]1C(=O)OC [ACLARUBICIN] | < 20 | inactive | – | inactive
3 | COC1C(O[C@@H]2c3c(cc4c(c3O)C(=O)c3c(O)cccc3C4=O)C(=O)[C@@](C)(O)[C@H]2OC)OC(C)C(O)C1O (some centres undefined) | 2200 | inactive | inactive | –
4 | COC1C(O[C@@H]2c3c(cc4c(c3O)C(=O)c3c(ccc(N(C)C)c3O)C4=O)C(=O)[C@@](C)(O)[C@H]2OC)OC(C)C(O)C1O (some centres undefined) | 630 | inactive | inactive | –
5 | COC1C(C)OC(O[C@@H]2c3c(cc4c(c3O)C(=O)c3c(O)cccc3C4=O)C(=O)[C@@](C)(O)[C@H]2OC)C(OC)C1OC (some centres undefined) | 4700 | inactive | inactive | –
6 | COC1C(O[C@@H]2c3c(cc4c(c3O)C(=O)c3c(O)cccc3C4=O)C(=O)[C@](C)(O)[C@H]2OC)OC(C)C(O)C1O (some centres undefined) | 1000 | inactive | inactive | –
7 | CO[C@H]1[C@H](O)c2c(cc3c(c2O)C(=O)c2c(O)cccc2C3=O)C(=O)[C@@]1(C)O | 600 | inactive | inactive | –
8 | COc1cccc2c1C(=O)c1c(O)c3c(c(O)c1C2=O)C[C@@](O)(C(C)=O)C[C@@H]3O[C@H]1C[C@H](N)[C@H](O)[C@H](C)O1 [DAUNORUBICIN] | < 20 | inactive | inactive | –
9 | COC1C(O[C@@H]2c3c(cc4c(c3O)C(=O)c3c(O)cccc3C4=O)C(/N=N/S(=O)(=O)c3ccc(C)cc3)[C@@](C)(O)[C@H]2OC)OC(C)C(O)C1O (some centres undefined) | 3900 | inactive | inactive | –
10 | COC1C(O[C@@H]2c3c(cc4c(c3O)C(=O)c3c(O)c(N(C)C)cc(N(C)C)c3C4=O)C(=O)[C@@](C)(O)[C@H]2OC)OC(C)C(O)C1O (some centres undefined) | 5000 | inactive | inactive | –
11 | COc1cccc2c1C(=O)c1c(O)c3c(c(O)c1C2=O)C[C@@](O)(C(=O)CO)C[C@@H]3O[C@H]1C[C@H](N)[C@H](O)[C@H](C)O1 [DOXORUBICIN] | < 20 | inactive | inactive | –
12 | COC1C(O[C@@H]2c3c(cc4c(c3O)C(=O)c3c(O)cccc3C4=O)C(=O)[C@@](C)(O)[C@H]2OC)OC(C)C(OC(C)=O)C1OC(C)=O (some centres undefined) | 1300 | inactive | inactive | –
13 | COC1C(O[C@@H]2c3c(cc4c(c3O)C(=O)c3c(O)cccc3C4=O)C(=O)[C@@](C)(O)[C@H]2OC)OC(C)C(O)C1O[Si](C)(C)C(C)(C)C (some centres undefined) | 1400 | inactive | inactive | –
